From ChEMBL document CHEMBL4257481, “Synthesis and radioprotective effects of novel benzyl naphthyl sulfoxide (sulfone) derivatives transformed from Ex-RAD” (Medchemcomm, 2018)
Active and inactive are the calls of the source. The rule behind the calls is not given here.

System: HUVEC
Experiment: Radioprotective activity against 60Co gamma-irradiation-mediated cytotoxicity in HUVEC assessed as survival rate at 20 uM preincubated for 24 hrs followed by gamma-irradiation and measured after 4 days by MTS assay relative to control
Format: functional
Conditions: Homo sapiens, light or radiation study, read-out: Survival
How it was run: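 HUVECs in RPMI-1640 with 10% FBS, seeded 4000 cells per mL. After 24 h, exposed to compound from a 100 mM DMSO stock (final 20 µM) for 24 h. Then ⁶⁰Co γ-irradiated at 8.0 Gy, 0.93 Gy min⁻¹, and cultured 4 days with medium changes. MTS added for 3 h at 37 °C and A492 read. Survival calculated relative to non-irradiated cells; mean of three independent experiments.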

SMILES	viability at 20 µM
O=C(O)c1ccc(/C=C/S(=O)(=O)Cc2ccc(Cl)cc2)cc1 [RECILISIB SODIUM]	57.5%
[O-][S+](Cc1ccc(F)cc1)c1ccc2cc(Br)ccc2c1 (centres undefined)	77.2%
O=S(=O)(Cc1ccc(Br)cc1)c1ccc2cc(Br)ccc2c1	53.1%
[O-][S+](Cc1ccc(Cl)cc1)c1ccc2ccccc2c1 (centres undefined)	57.2%
[O-][S+](Cc1ccc(F)cc1)c1ccc2ccccc2c1 (centres undefined)	52%
O=S(=O)(Cc1ccccc1Cl)c1ccc2cc(Br)ccc2c1	56.7%
[O-][S+](Cc1ccc(Br)cc1)c1ccc2ccccc2c1 (centres undefined)	59.3%
[O-][S+](Cc1ccccc1F)c1ccc2cc(Br)ccc2c1 (centres undefined)	51.3%
O=S(=O)(Cc1ccccc1F)c1ccc2cc(Br)ccc2c1	52.4%
[O-][S+](Cc1cccc(Cl)c1)c1ccc2cc(Br)ccc2c1 (centres undefined)	55.1%

System: HUVEC
Experiment: Radioprotective activity against 60Co gamma-irradiation-mediated cytotoxicity in HUVEC assessed as increase in survival rate at 40 uM preincubated for 24 hrs followed by gamma-irradiation and measured after 4 days by MTS assay relative to control
Format: functional, cell-based
Conditions: Homo sapiens
How it was run: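 HUVECs seeded at 4000 cells/mL in RPMI-1640 with 10% FBS. After 24 h, compound added at 40 µM (diluted from 100 mM DMSO stock) for 24 h, then 8.0 Gy 60Co γ at 0.93 Gy/min. Cells grown 4 days with medium changed every 2 days, then MTS for 3 h at 37 °C and A492 read. Survival = blank-corrected OD relative to unirradiated cells; mean of three experiments.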

SMILES	Activity
O=C(O)c1ccc(/C=C/S(=O)(=O)Cc2ccc(Cl)cc2)cc1 [RECILISIB SODIUM]	Active
[O-][S+](Cc1ccc(F)cc1)c1ccc2cc(Br)ccc2c1 (centres undefined)	Active
O=S(=O)(Cc1ccc(Br)cc1)c1ccc2cc(Br)ccc2c1	Active
[O-][S+](Cc1ccc(Cl)cc1)c1ccc2ccccc2c1 (centres undefined)	Active
[O-][S+](Cc1ccc(F)cc1)c1ccc2ccccc2c1 (centres undefined)	Active
O=S(=O)(Cc1ccccc1Cl)c1ccc2cc(Br)ccc2c1	Active
[O-][S+](Cc1ccc(Br)cc1)c1ccc2ccccc2c1 (centres undefined)	Active
[O-][S+](Cc1ccccc1F)c1ccc2cc(Br)ccc2c1 (centres undefined)	Active
O=S(=O)(Cc1ccccc1F)c1ccc2cc(Br)ccc2c1	Active
[O-][S+](Cc1cccc(Cl)c1)c1ccc2cc(Br)ccc2c1 (centres undefined)	Active

System: HUVEC
Experiment: Cytotoxicity against HUVEC at 100 uM after 24 hrs by MTS assay
Format: cell-based
Conditions: human
How it was run: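 HUVECs grown in RPMI-1640 with 10% FBS and penicillin/streptomycin, pH 7.2, 37 °C, 5% CO2, then trypsinized at 80% confluence. Compound exposure at 100 µM, with viability read by MTS tetrazolium assay.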

SMILES	Activity
[O-][S+](Cc1ccc(F)cc1)c1ccc2cc(Br)ccc2c1 (centres undefined)	Non-Toxic
O=S(=O)(Cc1ccc(Br)cc1)c1ccc2cc(Br)ccc2c1	Non-Toxic
[O-][S+](Cc1ccc(Cl)cc1)c1ccc2ccccc2c1 (centres undefined)	Non-Toxic
[O-][S+](Cc1ccc(F)cc1)c1ccc2ccccc2c1 (centres undefined)	Non-Toxic
O=S(=O)(Cc1ccccc1Cl)c1ccc2cc(Br)ccc2c1	Non-Toxic
[O-][S+](Cc1ccc(Br)cc1)c1ccc2ccccc2c1 (centres undefined)	Non-Toxic
[O-][S+](Cc1ccccc1F)c1ccc2cc(Br)ccc2c1 (centres undefined)	Non-Toxic
O=S(=O)(Cc1ccccc1F)c1ccc2cc(Br)ccc2c1	Non-Toxic
[O-][S+](Cc1cccc(Cl)c1)c1ccc2cc(Br)ccc2c1 (centres undefined)	Non-Toxic

System: HUVEC
Experiment: Radioprotective activity against 60Co gamma-irradiation-induced DNA damage in HUVEC after 24 hrs by comet assay
Format: functional, cell-based
Conditions: Homo sapiens
How it was run: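 HUVECs (RPMI-1640, 10% FBS) incubated with compound 24 h, then given 6.0 Gy 60Co γ at 0.93 Gy/min. At 24 h post-irradiation, cells (1 × 10^5/mL) were embedded in comet agarose and lysed 30 min at 4 °C. Alkaline unwinding (300 mM NaOH, 1 mM EDTA, pH > 13) ran 30 min, then electrophoresis at 1.0 V/cm, 20 min. Vista green stain; tail length (µm) of 50 comets/slide; three repeats.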

SMILES	Activity
[O-][S+](Cc1ccc(F)cc1)c1ccc2cc(Br)ccc2c1 (centres undefined)	Active

System: Mus musculus
Experiment: Radioprotective activity against 60Co gamma-irradiation-induced toxicity in C57/BL mouse assessed as survival rate at 300 mg/kg, ip administered 15 mins and 24 hrs prior to irradiation and measured over 30 days post irradiation (reference value: 50%)
Format: functional
Conditions: light or radiation study

SMILES	survival at 300 mg/kg
[O-][S+](Cc1ccc(F)cc1)c1ccc2cc(Br)ccc2c1 (centres undefined)	100%

System: Mus musculus
Experiment: Radioprotective activity against 60Co gamma-irradiation-induced toxicity in C57/BL mouse assessed as survival rate at 5 mg/kg, ig administered 24 hrs prior to irradiation and measured over 30 days post irradiation (reference value: 50%)
Format: functional
Conditions: light or radiation study, po

SMILES	survival at 5 mg/kg
C#C[C@]1(O)[C@H](O)C[C@H]2[C@@H]3CCc4cc(OC5CCCC5)ccc4[C@H]3CC[C@@]21C [NYLESTRIOL]	100%

System: Mus musculus
Experiment: Radioprotective activity against 60Co gamma-irradiation-induced toxicity in C57/BL mouse assessed as survival rate at 300 mg/kg, sc administered 15 mins and 24 hrs prior to irradiation and measured over 30 days post irradiation (reference value: 50%)
Format: functional
Conditions: light or radiation study

SMILES	survival at 300 mg/kg
O=C(O)c1ccc(/C=C/S(=O)(=O)Cc2ccc(Cl)cc2)cc1 [RECILISIB SODIUM]	60%

System: Mus musculus
Experiment: Radioprotective activity against 60Co gamma-irradiation-induced body weight loss in C57/BL mouse assessed as increase in body weight at 300 mg/kg, ip administered 15 mins and 24 hrs prior to irradiation and measured over 10 to 30 days post irradiation
Format: functional, organism-based
Conditions: not given

SMILES	Activity
[O-][S+](Cc1ccc(F)cc1)c1ccc2cc(Br)ccc2c1 (centres undefined)	Active
